Experimental data: ChEMBL document CHEMBL1944570, “Discovery of 4''-ether linked azithromycin-quinolone hybrid series: influence of the central linker on the antibacterial activity” (ACS Med Chem Lett, 2011)
≈ marks a conversion by molar mass, not a printed value.

What was measured:
Streptococcus pyogenes [1] = test: Antibacterial activity against erythromycin-susceptible Streptococcus pyogenes by agar microdilution method; type: functional
How it was run: (§1)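 MIC by agar microdilution following NCCLS standards; strains drawn from the PLIVA Research Institute culture collection. MIC reported in μg/mL.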

Streptococcus pneumoniae [2] = test: Antibacterial activity against constitutive MLS resistant Streptococcus pneumoniae by agar microdilution method; type: functional; how it was run: as §1
Staphylococcus aureus [3] = test: Antibacterial activity against erythromycin-susceptible Staphylococcus aureus by agar microdilution method; type: functional
How it was run: (§2)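 Agar microdilution MIC per NCCLS standards against strains from the Pliva Research Institute culture collection; values in µg/mL. Panel included erythromycin-susceptible strains and strains with inducible or constitutive MLS resistance.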

Staphylococcus aureus [4] = test: Antibacterial activity against constitutive MLS resistant Staphylococcus aureus by agar microdilution method; type: functional; how it was run: as §1
Streptococcus pyogenes [5] = test: Antibacterial activity against constitutive MLS resistant Streptococcus pyogenes by agar microdilution method; type: functional; how it was run: as §1
Staphylococcus aureus [6] = test: Antibacterial activity against efflux mediated macrolide resistant Staphylococcus aureus by agar microdilution method; type: functional; how it was run: as §1
Streptococcus pyogenes [7] = test: Antibacterial activity against efflux mediated macrolide resistant Streptococcus pyogenes by agar microdilution method; type: functional; how it was run: as §1
Staphylococcus aureus [8] = test: Antibacterial activity against Staphylococcus aureus with inducible resistance to MLS by agar microdilution method; type: functional; how it was run: as §1
Staphylococcus aureus [9] = test: Antibacterial activity against ciprofloxacin-resistant Staphylococcus aureus by agar microdilution method; type: functional; how it was run: as §1
Streptococcus pneumoniae [10] = test: Antibacterial activity against erythromycin-susceptible Streptococcus pneumoniae by agar microdilution method; type: functional; how it was run: as §1
Moraxella catarrhalis = test: Antibacterial activity against Moraxella catarrhalis by agar microdilution method; type: functional; how it was run: as §2
Haemophilus influenzae = test: Antibacterial activity against Haemophilus influenzae B0529 by agar microdilution method; type: functional; how it was run: as §2
Streptococcus pyogenes [11] = test: Antibacterial activity against Streptococcus pyogenes with inducible resistance to MLS by agar microdilution method; type: functional; how it was run: as §1
Streptococcus pneumoniae [12] = test: Antibacterial activity against efflux mediated macrolide resistant Streptococcus pneumoniae by agar microdilution method; type: functional; how it was run: as §1
[13] = Inhibition of Escherichia coli topoisomerase 4-mediated relaxation of supercoiled pBR322 DNA
[14] = Inhibition of protein synthesis using Escherichia coli S30 extracts preincubated for 10 mins measured after 50 mins by luciferase reporter gene assay; type: functional
[15] = Inhibition of Escherichia coli DNA gyrase-mediated supercoiling of relaxed pBR322 DNA

SMILES	MIC (Streptococcus pyogenes [1]) [µg/mL]	MIC (Streptococcus pneumoniae [2]) [µg/mL]	MIC (Staphylococcus aureus [3]) [µg/mL]	MIC (Staphylococcus aureus [4]) [µg/mL]	MIC (Streptococcus pyogenes [5]) [µg/mL]	MIC (Staphylococcus aureus [6]) [µg/mL]	MIC (Streptococcus pyogenes [7]) [µg/mL]	MIC (Staphylococcus aureus [8]) [µg/mL]	MIC (Staphylococcus aureus [9]) [µg/mL]	MIC (Streptococcus pneumoniae [10]) [µg/mL]	MIC (Moraxella catarrhalis) [µg/mL]	MIC (Haemophilus influenzae) [µg/mL]	MIC (Streptococcus pyogenes [11]) [µg/mL]	MIC (Streptococcus pneumoniae [12]) [µg/mL]	IC50 [13] [µM]	IC50 [14] [µM]	IC50 [15] [µM]
CC[C@H]1OC(=O)[C@H](C)[C@@H](O[C@H]2C[C@@](C)(OC)[C@@H](OCCCC(=O)NCCNc3cc4c(=O)c(C(=O)O)cn(C5CC5)c4cc3Cl)[C@H](C)O2)[C@H](C)[C@@H](O[C@@H]2O[C@H](C)C[C@H](N(C)C)[C@H]2O)[C@](C)(O)C[C@@H](C)CN(C)[C@H](C)[C@@H](O)[C@]1(C)O	≤ 0.125	0.5 (≈ 0.439 µM)	4 (≈ 3.51 µM)	64 (≈ 56.2 µM)	2 (≈ 1.76 µM)	4 (≈ 3.51 µM)	2 (≈ 1.76 µM)	32 (≈ 28.1 µM)	≥ 64	0.5 (≈ 0.439 µM)	4 (≈ 3.51 µM)	8 (≈ 7.02 µM)	0.25 (≈ 0.22 µM)	≤ 0.125	–	–	–
CC[C@H]1OC(=O)[C@H](C)[C@@H](O[C@H]2C[C@@](C)(OC)[C@@H](OCCCC(=O)NCCOCCOCCNc3cc4c(=O)c(C(=O)O)cn(C5CC5)c4cc3Cl)[C@H](C)O2)[C@H](C)[C@@H](O[C@@H]2O[C@H](C)C[C@H](N(C)C)[C@H]2O)[C@](C)(O)C[C@@H](C)CN(C)[C@H](C)[C@@H](O)[C@]1(C)O	0.25 (≈ 0.204 µM)	64 (≈ 52.2 µM)	16 (≈ 13 µM)	64 (≈ 52.2 µM)	4 (≈ 3.26 µM)	8 (≈ 6.52 µM)	1 (≈ 0.815 µM)	64 (≈ 52.2 µM)	≥ 64	≤ 0.125	2 (≈ 1.63 µM)	8 (≈ 6.52 µM)	0.5 (≈ 0.408 µM)	0.25 (≈ 0.204 µM)	–	–	–
CC[C@H]1OC(=O)[C@H](C)[C@@H](O[C@H]2C[C@@](C)(OC)[C@@H](OCCNCCNc3cc4c(cc3F)c(=O)c(C(=O)O)cn4C3CC3)[C@H](C)O2)[C@H](C)[C@@H](O[C@@H]2O[C@H](C)C[C@H](N(C)C)[C@H]2O)[C@](C)(O)C[C@@H](C)CN(C)[C@H](C)[C@H]2OC(=O)O[C@@]21C	≤ 0.125	64 (≈ 57.8 µM)	4 (≈ 3.62 µM)	> 64	8 (≈ 7.23 µM)	4 (≈ 3.62 µM)	4 (≈ 3.62 µM)	64 (≈ 57.8 µM)	≥ 64	≤ 0.125	0.5 (≈ 0.452 µM)	4 (≈ 3.62 µM)	0.25 (≈ 0.226 µM)	0.25 (≈ 0.226 µM)	–	–	–
CC[C@H]1OC(=O)[C@H](C)[C@@H](O[C@H]2C[C@@](C)(OC)[C@@H](OCCNCCOCCNc3cc4c(=O)c(C(=O)O)cn(C5CC5)c4cc3Cl)[C@H](C)O2)[C@H](C)[C@@H](O[C@@H]2O[C@H](C)C[C@H](N(C)C)[C@H]2O)[C@](C)(O)C[C@@H](C)CN(C)[C@H](C)[C@H]2OC(=O)O[C@@]21C	≤ 0.125	–	≤ 0.125	32 (≈ 27.4 µM)	0.5 (≈ 0.429 µM)	0.25 (≈ 0.214 µM)	–	0.25 (≈ 0.214 µM)	32 (≈ 27.4 µM)	≤ 0.125	≤ 0.125	0.5 (≈ 0.429 µM)	–	–	60	0.28	70
CC[C@H]1OC(=O)[C@H](C)[C@@H](O[C@H]2C[C@@](C)(OC)[C@@H](OCCCC(=O)NCCOCCNc3cc4c(cc3F)c(=O)c(C(=O)O)cn4C3CC3)[C@H](C)O2)[C@H](C)[C@@H](O[C@@H]2O[C@H](C)C[C@H](N(C)C)[C@H]2O)[C@](C)(O)C[C@@H](C)CN(C)[C@H](C)[C@@H](O)[C@]1(C)O	0.25 (≈ 0.214 µM)	8 (≈ 6.86 µM)	16 (≈ 13.7 µM)	64 (≈ 54.9 µM)	4 (≈ 3.43 µM)	32 (≈ 27.4 µM)	2 (≈ 1.71 µM)	64 (≈ 54.9 µM)	≥ 64	0.5 (≈ 0.429 µM)	8 (≈ 6.86 µM)	16 (≈ 13.7 µM)	0.25 (≈ 0.214 µM)	0.25 (≈ 0.214 µM)	–	–	–
CC[C@H]1OC(=O)[C@H](C)[C@@H](O[C@H]2C[C@@](C)(OC)[C@@H](OCCNCCOCCNc3cc4c(=O)c(C(=O)O)cn(C5CC5)c4cc3Cl)[C@H](C)O2)[C@H](C)[C@@H](O[C@@H]2O[C@H](C)C[C@H](N(C)C)[C@H]2O)[C@](C)(O)C[C@@H](C)CN(C)[C@H](C)[C@@H](O)[C@]1(C)O	≤ 0.125	0.25 (≈ 0.219 µM)	≤ 0.125	64 (≈ 56.1 µM)	1 (≈ 0.877 µM)	0.5 (≈ 0.438 µM)	0.125 (≈ 0.11 µM)	0.25 (≈ 0.219 µM)	≥ 64	≤ 0.125	0.125 (≈ 0.11 µM)	0.5 (≈ 0.438 µM)	–	–	50	0.35	60
O=C(O)c1cn(C2CC2)c2cc(N3CCNCC3)c(F)cc2c1=O [CIPROFLOXACIN]	2 (≈ 6.04 µM)	0.25 (≈ 0.754 µM)	–	–	0.5 (≈ 1.51 µM)	≤ 0.125	≤ 0.125	≤ 0.125	≥ 64	≤ 0.125	0.125 (≈ 0.377 µM)	≤ 0.125	0.25 (≈ 0.754 µM)	0.25 (≈ 0.754 µM)	3	> 50	0.8
CC[C@H]1OC(=O)[C@H](C)[C@@H](O[C@H]2C[C@@](C)(OC)[C@@H](OCCCC(=O)NCCNc3cc4c(cc3F)c(=O)c(C(=O)O)cn4C3CC3)[C@H](C)O2)[C@H](C)[C@@H](O[C@@H]2O[C@H](C)C[C@H](N(C)C)[C@H]2O)[C@](C)(O)C[C@@H](C)CN(C)[C@H](C)[C@@H](O)[C@]1(C)O	1 (≈ 0.891 µM)	1 (≈ 0.891 µM)	8 (≈ 7.13 µM)	64 (≈ 57 µM)	16 (≈ 14.3 µM)	16 (≈ 14.3 µM)	16 (≈ 14.3 µM)	8 (≈ 7.13 µM)	≥ 64	1 (≈ 0.891 µM)	2 (≈ 1.78 µM)	8 (≈ 7.13 µM)	1 (≈ 0.891 µM)	4 (≈ 3.56 µM)	–	–	–
CC[C@H]1OC(=O)[C@H](C)C(=O)[C@H](C)[C@@H](O[C@@H]2O[C@H](C)C[C@H](N(C)C)[C@H]2O)[C@](C)(OC)C[C@@H](C)C(=O)[C@H](C)[C@H]2N(CCCCn3cnc(-c4cccnc4)c3)C(=O)O[C@]12C [TELITHROMYCIN]	≤ 0.125	–	≤ 0.125	> 64	4 (≈ 4.93 µM)	0.25 (≈ 0.308 µM)	0.25 (≈ 0.308 µM)	0.5 (≈ 0.616 µM)	≥ 64	≤ 0.125	≤ 0.125	1 (≈ 1.23 µM)	–	0.5 (≈ 0.616 µM)	> 50	0.23	> 50
CC[C@H]1OC(=O)[C@H](C)[C@@H](O[C@H]2C[C@@](C)(OC)[C@@H](OCCNCCNc3cc4c(=O)c(C(=O)O)cn(C5CC5)c4cc3Cl)[C@H](C)O2)[C@H](C)[C@@H](O[C@@H]2O[C@H](C)C[C@H](N(C)C)[C@H]2O)[C@](C)(O)C[C@@H](C)CN(C)[C@H](C)[C@@H](O)[C@]1(C)O	≤ 0.125	64 (≈ 58.4 µM)	4 (≈ 3.65 µM)	> 64	16 (≈ 14.6 µM)	8 (≈ 7.29 µM)	8 (≈ 7.29 µM)	64 (≈ 58.4 µM)	≥ 64	≤ 0.125	0.5 (≈ 0.456 µM)	2 (≈ 1.82 µM)	1 (≈ 0.912 µM)	0.25 (≈ 0.228 µM)	–	–	–
CC[C@H]1OC(=O)[C@H](C)[C@@H](O[C@H]2C[C@@](C)(OC)[C@@H](O)[C@H](C)O2)[C@H](C)[C@@H](O[C@@H]2O[C@H](C)C[C@H](N(C)C)[C@H]2O)[C@](C)(O)C[C@@H](C)CN(C)[C@H](C)[C@@H](O)[C@]1(C)O [AZITHROMYCIN]	≤ 0.125	> 64	1 (≈ 1.34 µM)	> 64	> 64	> 64	1 (≈ 1.34 µM)	> 64	≥ 64	≤ 0.125	0.25 (≈ 0.334 µM)	1 (≈ 1.34 µM)	8 (≈ 10.7 µM)	4 (≈ 5.34 µM)	–	–	–
